Experimental data published in PMC4962910 (Nature cell biology, 2014).
Non-standard residues stand in square brackets, D forms with d. Residues, ends and D or L forms follow the SMILES beside them. No end group written: not given here. pT = C[C@@H](OP(=O)(O)O)[C@H](N)C(=O)O; pS = N[C@@H](COP(=O)(O)O)C(=O)O

How the values were obtained:
NBS1 = target: T1, NBS1 (Homo sapiens, UniProt O60934); assay: Isothermal titration calorimetry; format: binding
T1 sequence (O60934 1-382 limits assumed): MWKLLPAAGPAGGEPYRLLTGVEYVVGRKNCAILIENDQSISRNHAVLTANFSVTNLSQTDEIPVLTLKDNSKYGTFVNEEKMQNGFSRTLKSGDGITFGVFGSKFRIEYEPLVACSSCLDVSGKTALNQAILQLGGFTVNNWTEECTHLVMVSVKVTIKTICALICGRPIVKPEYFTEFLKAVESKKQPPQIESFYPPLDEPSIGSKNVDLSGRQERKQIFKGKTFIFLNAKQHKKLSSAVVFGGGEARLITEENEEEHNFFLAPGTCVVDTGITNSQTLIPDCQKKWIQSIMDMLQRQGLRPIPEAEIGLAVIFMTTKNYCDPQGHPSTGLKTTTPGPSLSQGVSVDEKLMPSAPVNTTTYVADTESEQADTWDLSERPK

[1] = tested on: NBS1-GFP positive nucleoli; format: cell-based; settings: PARP inhibition (Supplementary Fig. 6c)
Procedure, shortened: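 U2OS cells stably expressing NBS1-GFP (U2OS-NBS1-GFP2) were grown in DME with 10 % fetal bovine serum, penicillin and streptomycin. Medium was supplemented with the PARP inhibitor veliparib (ABT888) for 1 h. Each cell was scored manually as positive or negative by visual presence of GFP signal within nucleoli.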

[2] = target: NBS1 N-terminal FHA-BRCT region (sample of the ITC) (human); assay: ITC

CC(C)[C@H](NC(=O)[C@H](CC(=O)O)NC(=O)[C@@H](NC(=O)[C@H](CCC(=O)O)NC(=O)[C@H](CC(=O)O)NC(=O)[C@H](COP(=O)(O)O)NC(=O)[C@H](CO)NC(=O)[C@H](CO)NC(=O)[C@@H](N)CO)[C@@H](C)OP(=O)(O)O)C(=O)N[C@@H](CCC(=O)O)C(=O)O [SDET] (H-SSS[pS]DE[pT]DVE-OH)
Kd (NBS1): ~1 µM

C[C@]1(c2nc3c(C(N)=O)cccc3[nH]2)CCCN1 [PARP inhibition, Veliparib]
number of cells with NBS1-GFP positive nucleoli [1]: small but reproducible decrease

SSS[pS]DE[pT]DVE [Treacle SDET phosphopeptide (SSSpSDEpTDVE)]
Kd [2]: 1 µM
